Consider one compound from ChEMBL document CHEMBL4680257, “Discovery of novel NF-кB inhibitor based on scaffold hopping: 1,4,5,6,7,8-hexahydropyrido[4,3-d]pyrimidine” (Eur J Med Chem, 2020).

Activity calls are given as the source filed them. No cut-off for these calls is given here.

The test system of data set [1] is RAW264.7. Nature of the data set: Inhibition of NF-kappaB in mouse RAW264.7 cells assessed as reduction in LPS-induced p38 phosphorylation at 1 to 4 uM incubated for 1 hr followed by LPS stimulation and measured after 30 mins by Western blot analysis. Particulars: dose 1-4 µM. The class given is cell-based. The gist of the method:
(§1)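 RAW264.7 incubated 1 h with compound (1.0, 2.0, 4.0 µM), then LPS 1.0 µg/mL for 30 min before extraction. Lysates blotted to nitrocellulose and probed overnight at 4 °C for total and phospho forms of p65, IκBα, Akt, ERK1/2, JNK and p38; secondary antibody 2 h at room temperature. ECL detection, normalized to GAPDH, mean ± SD of triplicate tests.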
(A western blot detects proteins with antibodies after separation by electrophoresis.)

The test system of data set [2] is HepG2. Nature of the data set: Cytotoxicity against human HepG2 cells assessed as reduction in cell viability incubated for 24 hrs by MTT assay. The class given is functional, cell-based. Particulars: HepG2, 24 h. The essentials: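 Cells kept at 37 °C in 5% CO₂. HepG2 grown in DMEM with 10% serum; HHL-5, LO2 and SMMC-7721 in 1640 medium with 10% serum. Seeded, grown 24 h, then exposed 24 h to 10, 5, 2.5, 1.25, 0.625 and 0.3125 µg/mL. MTT (5 mg/mL) added for 4 h at 37 °C; formazan dissolved in DMSO, OD read at 570 nm. IC50 averaged from three replicates.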

Data set [3] concerns HepG2. Nature of the data set: Induction of apoptosis in human HepG2 cells assessed as necrotic cells at 1 uM incubated for 24 hrs by annexin V-FITC and PI staining based flow cytometry analysis (reference value: 0.8 %). The class given is functional. The gist of the method:
(§2)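 Cells seeded at 2×10^5 per well and treated 24 h with 1.0, 2.0 or 4.0 µM, or DMSO. Harvested, washed twice in cold PBS, resuspended at 1×10^5 cells/mL in buffer. Stained with Annexin V-FITC plus propidium iodide for 15 min at room temperature in the dark, then analysed by flow cytometry.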
(In general: A flow cytometer gives signals particle by particle.)

Data set [4] concerns RAW264.7. Kind of data set: Inhibition of NF-kappaB in mouse RAW264.7 cells assessed as reduction in LPS-induced p65 nuclear translocation at 4 uM pretreated with LPS for 15 mins followed by compound addition and measured after 2 hrs by DAPI staining based fluorescence microscopy. The class given is cell-based. Conditions: time 135.0 min. The gist of the method:
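RAW264.7 exposed to LPS (1 µg/mL) for 15 min, then 4.0 µM compound for 2 h. Fixed at room temperature and blocked with 3% BSA. Anti-p65 (1:200) overnight at 4 °C, then secondary (1:200) for 30 min at room temperature. Nuclei stained with DAPI for 15 min; imaged on a high-content fluorescence system. Repeated three times.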

Data set [5] concerns HepG2. Nature of the data set: Induction of apoptosis in human HepG2 cells assessed as decrease in Bcl-2 expression incubated for 24 hrs by Western blot analysis. The class given is functional, cell-based. Particulars: dose 1-4 µM. The essentials:
(§3)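 HepG2 exposed to 1.0, 2.0 or 4.0 µM for 24 h. Lysates separated by electrophoresis and blotted onto nitrocellulose. Probed overnight at 4 °C with anti-Bcl-2, anti-BAX or anti-cleaved caspase-3, then 2 h at room temperature with anti-mouse/rabbit IgG. ECL detection, GAPDH as loading control; quantified from more than three separate experiments.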

Data set [6] has as its system RAW264.7. Nature of the data set: Antiinflammatory activity against mouse RAW264.7 cells assessed as LPS-induced TNF-alpha at 5 uM pretreated for 2 hrs followed by LPS stimulation and measured after 22 hrs by ELISA (reference value: 0 %). The class given is functional. Conditions: time 24 hrs. A general note: An ELISA detects its analyte on a solid surface through an enzyme-linked reagent.

The subject of data set [7] is RAW264.7. Nature of the data set: Cytotoxicity against mouse RAW264.7 cells assessed as reduction in cell viability at 5 uM incubated for 24 hrs by MTT assay. Conditions: raw264.7, 24 h. The class given is cell-based.
The subject of data set [8] is HepG2. Nature of the data set: Induction of apoptosis in human HepG2 cells assessed as early apoptotic cells at 4 uM incubated for 24 hrs by annexin V-FITC and PI staining based flow cytometry analysis (reference value: 0.2 %). The class given is functional. The gist of the method: as §2
The subject of data set [9] is RAW264.7. Nature of the data set: Inhibition of NF-kappaB in mouse RAW264.7 cells assessed as reduction in LPS-induced ERK phosphorylation at 1 to 4 uM incubated for 1 hr followed by LPS stimulation and measured after 30 mins by Western blot analysis. The class given is cell-based. Particulars: dose 1-4 µM. The gist of the method:
as §1

For data set [10], the system named is HepG2. Nature of the data set: Induction of apoptosis in human HepG2 cells assessed as increase in Caspase-3 expression incubated for 24 hrs by Western blot analysis. The class given is functional, cell-based. Particulars: dose 1-4 µM. The gist of the method: as §3
The test system of data set [11] is RAW264.7. Nature of the data set: Inhibition of NF-kappaB in mouse RAW264.7 cells assessed as reduction in LPS-induced IkappaBalpha phosphorylation incubated for 1 hr followed by LPS stimulation and measured after 30 mins by Western blot analysis. Particulars: dose 1-4 µM. The class given is cell-based. The gist of the method: as §1
The subject of data set [12] is HepG2. Kind of data set: Inhibition of NF-kappaB in human HepG2 cells assessed as reduction in TNFalpha-induced p65 nuclear translocation at 4 uM pretreated with TNFalpha for 15 mins followed by compound addition and measured after 2 hrs by DAPI staining based fluorescence microscopy. Conditions: time 135.0 min.
Data set [13] concerns HepG2. Nature of the data set: Induction of apoptosis in human HepG2 cells assessed as necrotic cells at 4 uM incubated for 24 hrs by annexin V-FITC and PI staining based flow cytometry analysis (reference value: 0.8 %). The class given is functional. The essentials: as §2
Data set [14] relates to HepG2. Kind of data set: Induction of apoptosis in human HepG2 cells assessed as early apoptotic cells at 1 uM incubated for 24 hrs by annexin V-FITC and PI staining based flow cytometry analysis (reference value: 0.2 %). The class given is functional. The essentials:
as §2

For data set [15], the system named is HepG2. Kind of data set: Induction of apoptosis in human HepG2 cells assessed as viable cells at 4 uM incubated for 24 hrs by annexin V-FITC and PI staining based flow cytometry analysis (reference value: 94.2 %). The class given is functional. Particulars: read-out: Activity. The essentials: as §2

As usually defined, the inhibition is the share of the control response that was lost under treatment. For orientation: IC50 means the point on the concentration scale where inhibition reaches its midpoint. Take `Cl.NC1=NC(c2cccc(F)c2)C2=C(N1)/C(=C/c1cccc(F)c1)CN(S(=O)(=O)c1ccc(C(F)(F)F)cc1)C2` (stereo not given): the inhibition result in data set [1], in data set [4], in data set [9] and in data set [12] was “Active” in each case. In data set [2], the IC50 stood at 2100 nM. Also, the Activity in data set [3] is 0.8%; in data set [5] it was “Dose-dependent effect”; in data set [7] it was “Non-Toxic”; in data set [8] it was 49.8%; in [10] it was “Dose-dependent effect”; in [13], 1.2%. Further, in [14], the Activity is on record as 53.4%. Further, the inhibition at 5 µM in data set [6] amounted to 88.5%. Besides, in [11], the inhibition result is “Dose-dependent effect”. The viability at 4 µM in data set [15] amounted to 30.6%.
